The values below come from article PMC10774712 (RSC Advances, 2024).

Entries after “also recorded” stand apart in the source; their conditions may differ.

One series relates to NCI 60 cancer cell lines. Nature of the series: NCI 60 cell panel anti-proliferative assay. It is filed as cell-based, human. Particulars: 10 μM single dose.
The next series concerns HOP-92. Nature of the series: NCI 60 SRB assay. The format is cell-based. To be noted: Homo sapiens, HOP-92, read-out: growth inhibition.
The subject of another series is DOX/MDA-MB-468 cells. The series is described as follows: MTT cytotoxicity in drug-resistant DOX/MDA-MB-468 cell line. The format is cell-based. To be noted: read-out: IC50 DOX/MDA-MB-468, drug-resistant DOX/MDA-MB-468 cells.
In the next series the test system is male Wistar rats. Nature of the series: Toxicological study / calculation of LD50. The format is in vivo, rat. The gist of the method: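 Adult male Wistar rats, 200 ± 20 g, acclimatised 7 days at 22 ± 3 °C under a natural light cycle and fasted 18 h before dosing. Single dose of test compound in 0.5 mL DMSO. Five dose levels given to groups of five rats.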
The test system of series [1] is MDA-MB-468 cells. Nature of the series: Annexin-V-FITC/PI apoptosis assay. It is filed as cell-based. The gist of the method: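 MDA-MB-468 cells seeded at 4 × 10⁶ per T75 flask and exposed to test compound for 24 and 48 h, with a DMSO control. Cells trypsinised; 0.5 × 10⁶ cells washed twice in PBS and stained with 5 μl annexin V-FITC plus 5 μl PI in 1× binding buffer, 15 min, room temperature, dark. Read by flow cytometry; early, late and total apoptotic fractions scored.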

In a further series the target is EGFR tyrosine kinase (Homo sapiens, UniProt P00533). The series is described as follows: In vitro EGFR tyrosine kinase activity. It is filed as biochemical. To be noted: read-out: EGFR ± SD IC50.
Series [2] relates to MDA-MB-468 cells. Nature of the series: Cell cycle analysis. It is filed as cell-based. To be noted: for cell cycle arrest (in words): MDA-MB-468. The gist of the method:
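Cells plated at 4 × 10⁶ per T75 flask and treated with test compound for 24 and 48 h. Harvested by trypsinisation, washed in PBS and fixed in ice-cold absolute alcohol. DNA stained with a commercial cell-cycle DNA reagent kit per the maker's instructions. Phase distribution determined by flow cytometry.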

Another series deals with P-glycoprotein. Nature of the series: Quantitative real time PCR for P-glycoprotein. To be noted: MDA-MB-468/ADR cells, 72 h, in comparison to the control (1). The format is cell-based. The gist of the method: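 P-gp gene expression measured by real-time RT-PCR in 1 × 10⁵ MDA-MB-468 cells. Cells exposed to test compound at 0.125, 0.250, 0.500 and 1.000 μM for 72 h. Expression reported as fold change relative to untreated control, set at 1.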
(In general: Real-time PCR tracks product formation cycle by cycle.)

As for `CSc1nc(-c2ccc(Cl)cc2)c2c(NC(=O)c3ccccc3)nnc-2[nH]1` [Compound 6, N-(4-(4-Chlorophenyl)-6-(methylthio)-7H-pyrazolo[3,4-d]pyrimidin-3-yl)benzamide], the “antiproliferative activity (in words)” value in the series on NCI 60 cancer cell lines (most of the cancer cell lines) was “poor antiproliferative activity”. In addition, the inhibition (commonly the change of the read-out against control, counted positive when it falls) at 10 µM in the series with HOP-92 is > 100%.

Take “Ethyl 1-(3-benzamido-4-(4-chlorophenyl)-7H-pyrazolo[3,4-d]pyrimidin-6-yl)-5-(2,4-dichlorophenyl)-3-oxo-2,3-dihydro-1H-pyrazole-4-carboxylate [Compound 16]”: the IC50 in the series on DOX/MDA-MB-468 cells worked out at 844 nM; on EGFR tyrosine kinase, 34 ± 2 nM. For the same compound, the time to death in the series on male Wistar rats (1000 mg kg^−1) was ≤ 7 days. Further, in the series with male Wistar rats (1000 mg kg^−1, after intraperitoneal injection), the toxic signs entry is “abdominal muscle contractions and ataxia signs”. Also, the “effect on the animals” value with male Wistar rats (doses 55, 90 and 100 mg kg^−1) was “does not produce any significant effect”. The “apoptosis induction (in words)” value in the series on MDA-MB-468 cells [1] (MDA-MB-468) was “increased the percentage of apoptotic cells in a time-dependent manner”. Moreover, the late cellular apoptosis with MDA-MB-468 cells [1] (MDA-MB-468, IC50 of compound, DMSO control 0.27%) worked out at 54.61%. The same compound had an early/primary apoptosis in the series with MDA-MB-468 cells [1] (MDA-MB-468, IC50 of compound, DMSO control 0.39%, lower right quadrant) of 18.08%. For the same compound, in the series with MDA-MB-468 cells [1] (MDA-MB-468, IC50 of compound, DMSO control 2.09%), the total apoptosis is on record as 46.59%. In addition, in the series on MDA-MB-468 cells [1] (MDA-MB-468, IC50 of compound, control 0.25%, upper right quadrant), the late apoptosis stood at 31.47%. Further, the “cell cycle arrest (in words)” value in the series on MDA-MB-468 cells [2] was “cell cycle arrest at the S phase; also recorded: G1 and S phases arrest pattern”; in the series on MDA-MB-468 cells [2] (listed as 16a), “induce cell cycle arrest with concurrent increase in G1 and S population”. The “cells in S phase (%DIP S)” value in the series with MDA-MB-468 cells [2] (MDA-MB-468, compound at its IC50, control 22.98%) was 28.16%. The “cells in G1 phase (%DIP G1)” value with MDA-MB-468 cells [2] (MDA-MB-468, compound at its IC50, control 52.76%) was found to be 57.41%. The “MDA-MB-468 P-glycoprotein fold change” value in the series with P-glycoprotein is listed as 0.449 fold.

Turning to “N-(4-(4-Chlorophenyl)-6-(4-cyano-5-(2,4-dichlorophenyl)-3-oxo-2,3-dihydro-1H-pyrazol-1-yl)-7H-pyrazolo[3,4-d]pyrimidin-3-yl)benzamide [Compound 15]”, the results for the IC50 in the series with DOX/MDA-MB-468 cells and on EGFR tyrosine kinase were 267 nM and 135 ± 6 nM, respectively. In addition, the cell growth inhibition entry with NCI 60 cancer cell lines (some melanoma, ovarian, renal and breast cancer cell lines) is given as “above 100%”. Moreover, the “MDA-MB-468 P-glycoprotein fold change” value in the series on P-glycoprotein is given as 0.301 fold.
